Experimental data as given in PMC5648746 (Clinical Pharmacokinetics, 2017).

Tests used:
[1] = cited from earlier work
[2] = single oral dose of radio-labelled ixazomib, five patients with advanced cancer; cited from earlier work
[3] = Population pharmacokinetic analysis; format: in vivo, human
Outline: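 Plasma from 755 adults with advanced haematologic or non-haematologic malignancies given oral (BSA-based or fixed) or IV (BSA-based) doses, weekly (28-day cycle) or twice-weekly (21-day cycle); sampled pre-dose and post-dose. LC-MS/MS with 13C9-labelled internal standard, linear 0.5–500 ng/mL. Three-compartment model, first-order absorption with lag; additive log-scale residual error; stepwise covariate selection, p = 0.01 plus ≥10% variance reduction.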

[4] = after a high-calorie high-fat meal; cited from earlier work
[5] = Western patients, weekly dose; cited from earlier work
[6] = cited from earlier work; remark: listed apart in the source
[7] = system: human cDNA-expressed CYP isozymes; conditions: clinically relevant ixazomib concentrations; cited from earlier work
[8] = system: patients with multiple myeloma; conditions: ixazomib plus lenalidomide-dexamethasone vs placebo plus lenalidomide-dexamethasone, TOURMALINE-MM1; cited from earlier work
[9] = previous population PK analysis, four phase I studies; cited from earlier work
[10] = Individual predicted exposure; format: in vivo, human; conditions: oral ixazomib; figure value with 95% CI
[11] = typical (population) parameter estimates

CC(C)C[C@H](NC(=O)CNC(=O)c1cc(Cl)ccc1Cl)B(O)O [ixazomib]
Dose dependence of exposure (AUC) [1]: dose-proportional increases in exposure
Accumulation ratio for AUC ([1]; once-weekly repeat-dose administration): approximately 2
Median time to maximum plasma concentration ([1]; post-dose, oral): 1 h
Administered radioactivity excreted in feces [2]: 22%
Administered radioactivity excreted in urine [2]: 62%
Inter-individual variability on log CL ([3]; % coefficient of variation): 44%
Inter-individual variability on log F ([3]; % coefficient of variation): 73%
Inter-individual variability on log V4 ([3]; % coefficient of variation): 79%
Change in V4 at the 5th percentile of BSA relative to median BSA ([3]; BSA 1.5 m^2 vs median 1.87 m^2): −37%
Change in V4 at the 95th percentile of BSA relative to median BSA ([3]; BSA 2.25 m^2 vs median 1.87 m^2): +46%
Impact of BSA on CL ([3]; BSA had a small effect on V4): did not impact CL
Effect of age on ixazomib PK parameters ([3]; age 23–91 years): not found to have a clinically relevant effect
Correlation between log CL and log F (random effects) ([3]; coefficient of correlation): 82%
Impact of BSA on V4 (V4[BSA]), estimate ([3]; covariate coefficient of power function): 2.06
Absorption lag time (TLAG), untransformed parameter ([3]; final model): 13 min
Absorption rate constant (Ka), untransformed parameter ([3]; final model): 0.34 h⁻¹
Volume of the first peripheral compartment (V3), untransformed parameter ([3]; final model): 309 L
Volume of the second peripheral compartment (V4), untransformed parameter ([3]; final model, at median BSA): 205 L
Impact of CrCl and total bilirubin on ixazomib pharmacokinetics ([3]; mild or moderate renal impairment (CrCl 30–90 mL/min), mild hepatic impairment): neither CrCl nor total bilirubin had any clinically relevant impact
Absorption rate constant (log Ka), estimate ([3]; raw NONMEM estimate, log scale): −1.09
Volume of the first peripheral compartment (log V3), estimate ([3]; raw NONMEM estimate, log scale): 5.73
Volume of the second peripheral compartment (log V4), estimate ([3]; raw NONMEM estimate, log scale): 5.32
Population estimate of steady-state volume of distribution [3, 11]: 527 L
Population estimate of t1/2,γ [3, 11]: 224 h
Reduction in peak plasma concentration with food [4]: 69%
Reduction in total systemic exposure (AUC) with food [4]: 28%
Maximum tolerated dose [5]: 5.5 mg
Decrease in systemic exposure (AUC) of ixazomib with rifampin ([6]; co-administration of strong pleiotropic PXR-mediated inducer rifampin): 74%
Effect of the strong CYP3A inhibitor clarithromycin on ixazomib pharmacokinetics ([6]; controlled phase I clinical study): absence of an effect
Contribution of specific CYP isozymes to ixazomib metabolism [7]: no specific CYP isozyme predominantly contributed
Improvement in progression-free survival [8]: 35%
Estimated absolute bioavailability [9]: 60%
Percent change in mean AUC∞, Asian race relative to White race [10]: 35%
